Test results reported in PMC4876717 (ACS chemical neuroscience, 2015).

Assays:
[1] = tested on: hydrolytic enzyme KIAA1363; settings: relative to FAAH; cited from earlier work
[2] = tested on: FAAH; settings: read-out: IC50 to FAAH in vitro; cited from earlier work
[3] = tested on: triacylglycerol hydrolase (TGH); settings: relative to FAAH; cited from earlier work
[4] = cited from earlier work
[5] = PET imaging in rats, brain uptake; assay type: in vivo, Sprague-Dawley rats
Procedure, shortened: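 Male Sprague-Dawley rats (7 weeks, 210–230 g) under isoflurane (5% induction, 1–2% maintenance). Tail-vein catheter used to inject tracer (40–51 MBq, 0.7–1 nmol/200 μL). Scans: 90 min 3D list mode, 350–750 keV, binned 1 min × 4, 2 min × 8, […]. Filtered back-projection. ROIs on whole brain, cerebral cortex and cerebellum. Decay-corrected SUV from injected activity and body weight. n = 3.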

[6] = target: T1, FAAH (Rattus norvegicus, UniProt P97612); test: PET blocking study with URB597 in rats; assay type: in vivo, Sprague-Dawley rats; settings: pretreatment with URB597 3 mg/kg, 30 min iv before injection
T1 sequence (P97612 1-579): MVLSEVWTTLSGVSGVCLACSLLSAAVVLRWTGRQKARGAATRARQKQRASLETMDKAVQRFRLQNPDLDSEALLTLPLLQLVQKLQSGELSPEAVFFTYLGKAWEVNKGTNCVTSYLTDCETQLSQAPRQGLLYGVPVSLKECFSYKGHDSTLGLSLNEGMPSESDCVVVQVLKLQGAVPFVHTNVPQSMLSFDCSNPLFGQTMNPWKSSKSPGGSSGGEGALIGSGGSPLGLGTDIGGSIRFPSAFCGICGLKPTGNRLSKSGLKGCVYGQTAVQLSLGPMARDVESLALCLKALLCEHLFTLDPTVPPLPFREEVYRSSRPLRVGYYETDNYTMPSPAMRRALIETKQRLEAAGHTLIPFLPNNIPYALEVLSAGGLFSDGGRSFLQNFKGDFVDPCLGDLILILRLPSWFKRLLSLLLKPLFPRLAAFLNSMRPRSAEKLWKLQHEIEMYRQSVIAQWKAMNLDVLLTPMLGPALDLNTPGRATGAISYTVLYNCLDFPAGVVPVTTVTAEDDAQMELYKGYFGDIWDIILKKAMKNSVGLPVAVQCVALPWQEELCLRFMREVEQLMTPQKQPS
Procedure, shortened: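 Blocking arm of the rat brain PET, run in male Sprague-Dawley rats under isoflurane. Unlabelled FAAH inhibitor (3.0 mg/kg, in 300 μL saline with 10% ethanol and 5% Tween 80) given 30 min before the tracer (40–51 MBq, 0.7–1 nmol iv). Dynamic 90 min list-mode scan. Regional brain uptake taken as decay-corrected SUV and compared with baseline. Three rats per condition.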

[7] = tested on: PgP/Bcrp; test: PET imaging in wild-type and PgP/Bcrp knockout mice; assay type: in vivo
Procedure, shortened: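 Male […] mice, wild-type and Abcb1a/1b−/−Abcg2−/− (17–18 weeks), set up in the scanner as for the rat scans. Tracer (18 MBq, 0.12 nmol/100 μL) injected via tail-vein line. Dynamic 3D list-mode acquisition for 60 min (1 min × 4, 2 min × 8, 5 min × 8). Regional time-activity curves taken as SUV, processed as for rats. Three mice per genotype.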

[8] = Radiometabolite analysis in rat plasma and brain homogenate; assay type: in vivo, Sprague-Dawley rats; settings: 15 min post-tracer injection
Procedure, shortened: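 Sprague-Dawley rats (n = 3) given tracer iv (82 MBq, 1.1 nmol) and killed at 15 min. Plasma separated (15,000 g, 2 min, 4 °C) and deproteinised with equal volume acetonitrile. Brain homogenised in ice-cold acetonitrile/water 1:1 and centrifuged; supernatant recovery >90%. Supernatants run on radio-HPLC (C18, acetonitrile/0.05 M NH4OAc 2:8, 2 mL/min). Parent fraction = parent peak area/total peak area × 100, decay-corrected.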

[9] = Lipophilicity, n-octanol/PBS liquid-liquid partition; assay type: physicochemical; settings: pH 7.4
Procedure, shortened: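 Radiolabelled test compound (~150,000 cpm) shaken with n-octanol (3.0 g) and 0.1 M sodium phosphate-buffered saline pH 7.40 (3.0 g): vortexed 3 min at room temperature, centrifuged 3500 rpm 5 min. Weighed aliquots of each phase gamma-counted. Remaining organic layer repartitioned until logD values were consistent. LogD = log[(cpm/g octanol)/(cpm/g PBS)]. Triplicate.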

[10] = Stability of formulated tracer; assay type: physicochemical; settings: within 90 min after formulation in saline
[11] = Whole body biodistribution in mice; assay type: in vivo, ddY mice; settings: for Distribution of radioactivity, blood / Distribution of radioactivity, brain / Distribution of radioactivity, heart / Distribution of radioactivity, kidneys / Distribution of radioactivity, liver / Distribution of radioactivity, lungs / Distribution of radioactivity, muscle / Distribution of radioactivity, small intestine / Distribution of radioactivity, spleen / Distribution of radioactivity, testes: mean ± SD, n = 3
Procedure, shortened: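 Male ddY mice (7 weeks, 34–36 g) given tracer in saline (2 MBq, 0.03 nmol/200 μL) via tail vein. Three mice killed at each time point: 1, 5, 15, 30 and 60 min. Blood, brain, heart, lung, liver, spleen, kidneys, small intestine with contents, muscle and testes removed and weighed. Tissues gamma-counted with decay correction. Uptake expressed as %ID/g wet tissue.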

In the case of `COc1ccccc1CCCCCCC(=O)c1ncc(-c2ccccn2)o1` [MPPO, 7-(2-methoxyphenyl)-1-(5-(pyridin-2-yl)oxazol-2-yl)heptan-1-one], the “selectivity over hydrolytic enzyme KIAA1363” value [1] is given as > 10^5 fold, the IC50 [2] is given as 10 nM and the “selectivity over triacylglycerol hydrolase (TGH)” value [3] is given as “greater than 500 fold”.
In the case of `O=[11C](NC1CCCCC1)Oc1ccc(O)c(-c2ccccc2)c1` [[^11C]CURB], the logD7.4 [4] is given as 2.8.
For `[11CH3]Oc1ccccc1CCCCCCC(=O)c1ncc(-c2ccccn2)o1` [[^11C]MPPO, 7-(2-[^11C]methoxyphenyl)-1-(5-(pyridin-2-yl)oxazol-2-yl)heptan-1-one], the “time of peak radioactivity in brain tissues” value ([5]; rat brain PET, after injection) was 1.5 min, the “highest (peak) radioactivity in cerebellar nuclei” value ([5]; rat brain PET, baseline) was 0.87 SUV and the “brain washout, 5 min/60 min ratio” value ([5]; rat whole brain PET) was 5.1. The “maximum uptake in whole brain” value ([5]; rat whole brain PET) was 0.65 SUV, the “specificity to FAAH in rat brains” value [6] was “modest” and the “peak brain uptake, cerebellum” value ([7]; PgP/Bcrp KO mice) was 1.04 SUV. The “ratio of KO/WT in AUC, cerebellum” value ([7]; PgP/Bcrp KO vs wild type mice) was 1.2, the “ratio of KO/WT in AUC, cerebral cortex” value ([7]; PgP/Bcrp KO vs wild type mice) was 1.2 and the “substrate for Pgp/Bcrp” value ([7]; mice, blood-brain barrier) was “not likely a substrate for Pgp/Bcrp”. For the same molecule, the “peak brain uptake, cerebellum” value ([7]; wild type mice) was 0.78 SUV, the “peak brain uptake, cerebral cortex” value ([7]; wild type mice) was 0.74 SUV and the “metabolism (radioactivity associated with hydrophilic metabolites)” value ([8]; rat brain homogenates) was 75%. For the same molecule, the “metabolism (radioactivity associated with hydrophilic metabolites)” value ([8]; rat plasma) was 90%, the logD [9] was 3.43 and the radiolysis after formulation [10] was “no radiolysis was observed”. The brain uptake ([11]; mice biodistribution) was 0.8 SUV, the “Distribution of radioactivity, blood” value ([11]; mice, 1 min after injection) was 1.83 ± 0.15 %ID/g and the “Distribution of radioactivity, brain” value ([11]; mice, 1 min after injection) was 1.87 ± 0.20 %ID/g. For the same molecule, the “Distribution of radioactivity, heart” value ([11]; mice, 1 min after injection) was 6.89 ± 0.60 %ID/g, the “Distribution of radioactivity, kidneys” value ([11]; mice, 1 min after injection) was 12.64 ± 0.56 %ID/g and the “Distribution of radioactivity, liver” value ([11]; mice, 1 min after injection) was 9.78 ± 1.10 %ID/g. The “Distribution of radioactivity, lungs” value ([11]; mice, 1 min after injection) was 17.47 ± 3.88 %ID/g, the “Distribution of radioactivity, muscle” value ([11]; mice, 1 min after injection) was 1.78 ±0.16 %ID/g and the “Distribution of radioactivity, small intestine” value (“Distribution … small intestine” for short) ([11]; mice, 1 min after injection) was 3.08 ± 0.29 %ID/g. For the same molecule, the “Distribution of radioactivity, spleen” value ([11]; mice, 1 min after injection) was 2.28 ± 0.50 %ID/g, the “Distribution of radioactivity, testes” value ([11]; mice, 1 min after injection) was 0.44 ± 0.05 %ID/g and the “Distribution of radioactivity, blood” value ([11]; mice, 5 min after injection) was 0.75 ± 0.07 %ID/g. For the same molecule, the “Distribution of radioactivity, brain” value ([11]; mice, 5 min after injection) was 2.27 ± 0.16 %ID/g, the “Distribution of radioactivity, heart” value ([11]; mice, 5 min after injection) was 1.65 ± 0.07 %ID/g and the “Distribution of radioactivity, kidneys” value ([11]; mice, 5 min after injection) was 17.17 ± 1.67 %ID/g. The “Distribution of radioactivity, liver” value ([11]; mice, 5 min after injection) was 18.61 ± 2.31 %ID/g, the “Distribution of radioactivity, lungs” value ([11]; mice, 5 min after injection) was 4.88 ± 0.41 %ID/g and the “Distribution of radioactivity, muscle” value ([11]; mice, 5 min after injection) was 1.03 ± 0.09 %ID/g. The “Distribution … small intestine” value ([11]; mice, 5 min after injection) was 7.22 ± 0.89 %ID/g, the “Distribution of radioactivity, spleen” value ([11]; mice, 5 min after injection) was 1.29 ± 0.22 %ID/g and the “Distribution of radioactivity, testes” value ([11]; mice, 5 min after injection) was 0.67 ± 0.02 %ID/g. The “Distribution of radioactivity, blood” value ([11]; mice, 15 min after injection) was 0.38 ± 0.03 %ID/g, the “Distribution of radioactivity, brain” value ([11]; mice, 15 min after injection) was 1.81 ± 0.09 %ID/g and the “Distribution of radioactivity, heart” value ([11]; mice, 15 min after injection) was 0.55 ± 0.01 %ID/g. The “Distribution of radioactivity, kidneys” value ([11]; mice, 15 min after injection) was 13.70 ± 0.69 %ID/g, the “Distribution of radioactivity, liver” value ([11]; mice, 15 min after injection) was 20.05 ± 1.43 %ID/g and the “Distribution of radioactivity, lungs” value ([11]; mice, 15 min after injection) was 1.20 ± 0.04 %ID/g. The “Distribution of radioactivity, muscle” value ([11]; mice, 15 min after injection) was 0.58 ± 0.17 %ID/g, the “Distribution … small intestine” value ([11]; mice, 15 min after injection) was 18.54 ± 4.00 %ID/g and the “Distribution of radioactivity, spleen” value ([11]; mice, 15 min after injection) was 0.60 ± 0.03 %ID/g. The “Distribution of radioactivity, testes” value ([11]; mice, 15 min after injection) was 0.59 ± 0.00 %ID/g, the “Distribution of radioactivity, blood” value ([11]; mice, 30 min after injection) was 0.34 ± 0.05 %ID/g and the “Distribution of radioactivity, brain” value ([11]; mice, 30 min after injection) was 1.40 ± 0.15 %ID/g. The “Distribution of radioactivity, heart” value ([11]; mice, 30 min after injection) was 0.51 ± 0.03 %ID/g, the “Distribution of radioactivity, kidneys” value ([11]; mice, 30 min after injection) was 9.55 ± 0.65 %ID/g and the “Distribution of radioactivity, liver” value ([11]; mice, 30 min after injection) was 17.47 ± 1.10 %ID/g. For the same molecule, the “Distribution of radioactivity, lungs” value ([11]; mice, 30 min after injection) was 1.19 ± 0.18 %ID/g, the “Distribution of radioactivity, muscle” value ([11]; mice, 30 min after injection) was 0.50 ± 0.17 %ID/g and the “Distribution of radioactivity, spleen” value ([11]; mice, 30 min after injection) was 0.49 ± 0.03 %ID/g. For the same molecule, the “Distribution of radioactivity, testes” value ([11]; mice, 30 min after injection) was 0.48 ± 0.02 %ID/g, the “Distribution of radioactivity, heart” value ([11]; mice, 60 min after injection) was 0.32 ± 0.03 %ID/g and the “Distribution of radioactivity, kidneys” value ([11]; mice, 60 min after injection) was 6.20 ± 0.70 %ID/g. The “Distribution of radioactivity, liver” value ([11]; mice, 60 min after injection) was 13.69 ±0.63 %ID/g, the “Distribution of radioactivity, lungs” value ([11]; mice, 60 min after injection) was 0.64 ± 0.08 %ID/g and the “Distribution of radioactivity, muscle” value ([11]; mice, 60 min after injection) was 0.24 ± 0.04 %ID/g. For the same molecule, the “Distribution … small intestine” value ([11]; mice, 60 min after injection) was 13.75 ±3.44 %ID/g, the “Distribution of radioactivity, spleen” value ([11]; mice, 60 min after injection) was 0.37 ±0.01 %ID/g and the “Distribution of radioactivity, testes” value ([11]; mice, 60 min after injection) was 0.30 ± 0.03 %ID/g. The “blood clearance, 1 min/60 min ratio” value ([11]; mice, blood radioactivity) was 6.1 and the “brain washout, 5 min/60 min ratio” value ([11]; mice, brain radioactivity) was 2.6.
For `O=C(Nc1cccnn1)N1CCC(=Cc2cccc(Oc3ccc(C(F)(F)F)cn3)c2)CC1` [[^11C]PF-04457845], the logD7.4 [4] is listed as 3.48.
